The list is not random: actives were taken first. Their share in the collection is about 2.8%.
PAFAH2 FP inh: inhibitors of human PAFAH2. Q99487. recombinant PAFAH2, FP-rhodamine activity probe, fluorescence polarization. inhibition, % at 3.39 µM. 340,000 compounds, 0.99% hits;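 active means inhibition above the mean over all tested compounds plus 3 SD, cut at about 30% in these data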;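 further: inhibitors block probe labeling of enzyme so polarization drops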
pPAFAH FP inh: pPAFAH (human) enzyme inhibition; Q13093; recombinant pPAFAH, FP-rhodamine probe fluorescence polarization; inhibition, % at 3.39 µM; 330,000 compounds, 1.5% hits; AID 463082;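 active means inhibition above the mean inhibition across the screen plus 3 SD, cut at about 25% in these data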;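 further: inhibitors block binding of the rhodamine activity-based probe so polarization drops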
ABHD4 inh: inhibitors of mouse ABHD4. purified mABHD4, FP-Rh probe fluorescence polarization. 370,000 compounds, 0.54% hits. inhibition, % at 8.92 µM. AID 720543. Q8VD66;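 active means inhibition exceeding the mean over every tested compound plus 3 SD, cut at about 30% in these data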
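Assay system: wild-type mouse ABHD4 protein; compound: single nominal dose of 8.92 µM, 0.89% DMSO final; schedule: 45 min + 60 min at 25 °C; measured by: FP readout, ex 525 nm / em 598 nm; evaluation: % inhibition of FP-Rh probe binding versus controls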
HTRA1 inh: HTRA1 (human) protease inhibition. Q92743. recombinant HTRA1, FP-rhodamine activity-based probe, fluorescence polarization. inhibition, % at 5.96 µM. 340,000 compounds, 0.5% hits; in the data active means inhibition above about 36%
PAFAH1B3 FP inh: PAFAH1B3 (human) inhibition; AID 492972; inhibition, % at 3.39 µM; 340,000 compounds, 0.28% hits; recombinant PAFAH1B3, FP-rhodamine probe, fluorescence polarization;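 active means inhibition above the screen-wide average of all tested compounds plus 3 SD, cut at about 25% in these data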
Target sequence (Q15102 whole entry, looked up): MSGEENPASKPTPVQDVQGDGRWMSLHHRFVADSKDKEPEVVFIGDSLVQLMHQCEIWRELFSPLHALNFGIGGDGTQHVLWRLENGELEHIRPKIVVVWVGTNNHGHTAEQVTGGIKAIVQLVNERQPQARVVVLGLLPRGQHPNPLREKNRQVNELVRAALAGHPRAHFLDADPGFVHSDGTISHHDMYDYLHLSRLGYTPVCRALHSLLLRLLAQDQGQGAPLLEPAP
PAFAH1B2 inh: blocks human PAF acetylhydrolase 1b catalytic subunit 2 | inhibition, % at 3.39 µM | AID 492953 | P68402 | 340,000 compounds, 1.2% hits | recombinant PAFAH1B2, FP-rhodamine activity probe, fluorescence polarization;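 active means inhibition above the mean of all tested compounds plus 3 SD, cut at about 24% in these data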
Target sequence (P68402 whole entry, looked up): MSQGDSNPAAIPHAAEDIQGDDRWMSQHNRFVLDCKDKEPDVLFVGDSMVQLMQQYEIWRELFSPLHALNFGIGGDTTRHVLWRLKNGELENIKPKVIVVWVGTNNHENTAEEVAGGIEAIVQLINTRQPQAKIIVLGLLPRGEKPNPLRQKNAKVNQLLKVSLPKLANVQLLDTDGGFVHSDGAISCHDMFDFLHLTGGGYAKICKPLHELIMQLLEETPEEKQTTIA
PAFAH2 FP conf: PAFAH2 (human) inhibition, confirmed. 2,300 compounds, 65% hits. shares compounds with PAFAH2 FP inh. recombinant PAFAH2, FP-rhodamine activity probe, fluorescence polarization. inhibition, % at 3.39 µM. AID 493030;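 active means mean inhibition over three repeats above a set limit taken from the earlier primary screen, cut at about 30% in these data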;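 further: inhibitor blocks binding of rhodamine activity probe so polarization falls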
Hits are given with their value; - = inactive; . = no result given.

SMILES	PAFAH2 FP inh	pPAFAH FP inh	ABHD4 inh	HTRA1 inh	PAFAH1B3 FP inh	PAFAH1B2 inh	PAFAH2 FP conf
O=C(NCc1cccs1)C1CCN(S(=O)(=O)c2cccc3ccccc23)CC1	.	.	-	.	.	.	.
O=C(COC(=O)c1ccccc1Br)Nc1ccc(F)cc1	76.1	-	-	-	-	-	69.6
O=C(COC(=O)c1cc2c(s1)CCCC2)Nc1ccc(Cl)cn1	30	-	-	-	-	-	33
CC1CCc2sc(C(=O)OCC(=O)NC(C)C)cc2C1 (stereo unspecified)	31	-	-	-	-	-	-
CCOC(=O)c1cccc(NC(=O)CN(C)S(=O)(=O)c2ccc(F)cc2)c1	.	.	-	.	.	.	.
COc1cccc(/C=C/C(=O)OCC(=O)NCc2ccco2)c1OC	66	-	-	-	-	-	53
COc1ccc2cc(-c3cccc4[nH]cc(C)c34)ccc2c1	.	.	-	.	.	.	.
Brc1ccccc1OCCCCn1cnc2ccccc21	35	-	-	-	-	-	-
Nc1c(C(=O)N2CCN(CCc3ccccc3)CC2)cnn1-c1ccccc1	.	.	-	.	.	.	.
O=C(COC(=O)c1ccccc1C(=O)c1ccccc1)NCCc1ccc(Cl)cc1Cl	71	-	-	-	-	-	58
C=C(C)Cn1c(SCC(=O)N/N=C(\C)c2ccc(Br)cc2)nnc1-c1ccc(Br)cc1	.	.	-	.	.	.	.
O=C(COC(=O)c1ccc(OC(F)F)cc1)Nc1cccc(S(=O)(=O)NC2=NCCC2)c1	31	-	-	-	-	-	-
CCc1nccn1CC(=O)c1ccc(O)c(O)c1	.	.	-	.	.	.	.
CSc1ccc(C(c2c(C)[nH][nH]c2=O)c2c(C)[nH][nH]c2=O)cc1	-	-	-	-	-	-	.
Cc1cc2c(=O)oc(-c3ccccc3Br)nc2s1	69	.	-	-	-	-	52
CN(C)S(=O)(=O)c1cccc(NC(=O)COC(=O)CCC(=O)c2cccs2)c1	-	-	-	-	-	-	.
O=C1/C(=C/c2ccccn2)SC(=S)N1NS(=O)(=O)c1ccccc1	-	-	-	-	-	-	.
NC(=O)c1c(NC(=O)c2ccco2)sc2c1CCC2	-	-	-	-	-	-	.
CCC[C@@H](CN1CCC[C@H]1CN1C(N)=NC[C@@H]1Cc1ccccc1)N1C[C@@H]([C@H](C)CC)N(CCc2ccc(Cl)c(Cl)c2)C1=N	-	-	.	-	-	-	.
Cc1ccc2ccc(C(Nc3ccccc3)c3ccccc3)c(O)c2n1 (stereo unspecified)	.	.	-	.	.	.	.
COC(=O)[C@@]12CCCCC3=C1N(CCC3)C(=O)[C@H]2CC(=O)NCCc1ccccc1OC	.	.	-	.	.	.	.
COc1cc(OC)cc(-c2nc3ccccc3c(=O)o2)c1	54.5	-	-	-	-	-	67.9
CCC(C)C(NC(=O)C1CCC(=O)N1C(=O)OCc1ccccc1)C(=O)NC(Cc1ccccc1)C(N)=O (stereo unspecified)	78	-	-	-	-	-	64
O=C(CCc1ccccc1)N[C@H]1[C@H](O)CCC[C@]12C(=O)N(Cc1ccccc1)c1ccccc12	.	.	-	.	.	.	.
COc1cc2nc(COc3ccccc3[N+](=O)[O-])oc(=O)c2cc1OC	50	-	-	-	-	-	69
SMILES	PAFAH2 FP inh	pPAFAH FP inh	ABHD4 inh	HTRA1 inh	PAFAH1B3 FP inh	PAFAH1B2 inh	PAFAH2 FP conf
C/C(=N\NC(=S)NCC(C)(C)C)c1cc(F)cc(F)c1O	33	-	-	-	-	-	-
CCN(CC)S(=O)(=O)c1cccc(NC(=O)COC(=O)C2CC3C=CC2C3)c1 (stereo unspecified)	38	-	-	-	-	-	-
C=CCNC(=O)c1onc(CSc2ccc(C)c(C)c2)c1C(=O)O	-	-	-	-	-	-	.
COc1cccc(-c2nc3ccccc3c(=O)o2)c1	68.4	-	-	-	-	-	73.1
Cc1cccc(-c2cccc3c4c([nH]c23)[C@@H]2C[C@H](N(C)C(=S)NCCc3ccccc3)[C@H]([C@H](C)O)CN2CC4)c1	.	.	-	.	.	.	.
O=C(NCCCc1ccccc1)[C@H](CO)NC1(C(=O)NCCc2c[nH]c3ccccc23)CCCCC1	.	.	-	.	.	.	.
COc1cc(/C=C/C(=O)OCC(=O)Nc2ccc3c(c2)OCO3)ccc1O	82	-	-	-	-	-	74
C[C@H]1[C@@H](N(C)Cc2ccccc2)CC[C@@]23CCCN2C(=O)CCC[C@@H]13	.	.	-	.	.	.	.
Cc1occc1C(=O)OCC(=O)Nc1ccc(F)cc1	72.7	-	-	-	-	-	61.8
C=CCOc1ccc(/C=C/C(=O)OCC(=O)NCc2cccs2)cc1	38	-	-	-	-	-	41
C[C@H](NC(=O)C1CC(=O)N(c2ccc(F)cc2)C1)C(=O)N1CCCCC1 (stereo partly specified)	30	-	-	-	-	-	-
O=C(/C=C/c1ccccc1)OCN1C(=O)c2ccccc2C1=O	33	-	-	-	-	-	-
O=C(COC(=O)/C=C/c1ccc(OC(F)F)cc1)NC1CCCC1	70	-	-	-	-	-	74
Nc1[nH]c2cc(C(F)(F)F)ccc2c1C(=O)NCc1ccc(F)cc1	.	.	-	.	.	.	.
CCCC1CCC2(CC1)CCC2OC(=S)Nc1ccc(N(C)C)cc1 (stereo unspecified)	.	.	-	.	.	.	.
CCc1ccccc1NC(=O)COC(=O)C1C2CC3OC(=O)C1C3C2 (stereo unspecified)	40	-	-	-	-	-	31
O=C(C1CCCN1S(=O)(=O)c1ccc(F)cc1)N1CCc2ccccc2C1 (stereo unspecified)	.	.	-	.	.	.	.
COc1ccc(S(=O)(=O)Nc2cccc3c2O[C@H](CN(C)Cc2ccc(Cl)c(Cl)c2)[C@@H](C)CN([C@H](C)CO)C3=O)cc1	-	-	-	-	-	-	.
Cc1ccsc1C(=O)OCC(=O)Nc1ccc(Cl)cn1	78	-	-	-	-	-	48
C=CCn1c(C)cc(C(=O)COC(=O)/C=C/c2cccc(OC)c2)c1C	55	-	-	-	-	-	46
CCN(CC)S(=O)(=O)c1cccc(C(=O)N[C@H](C(=O)OCC(=O)Nc2ccccc2)C(C)C)c1	51	-	-	-	-	-	39
COc1ccc(C(=O)OCC(=O)Nc2cc(C)on2)c(OC)c1OC	67.6	-	-	-	-	-	64.7
COc1ccc(NS(=O)(=O)c2ccc(O)c(C(=O)OCC(=O)N3CCCCC3)c2)cc1	-	-	-	-	-	-	.
O=c1oc(-c2ccco2)nc2sc3c(c12)CCCC3	72	-	-	-	-	-	63
C[C@H]1[C@@H](OC(=O)Nc2ccccc2F)CC[C@@]23CCCN2C(=O)CCC[C@@H]13	.	.	-	.	.	.	.
Cc1ccc(C(=O)n2ccc3ccc(-c4ccc5ccn(Cc6ccc(C#N)cc6)c5c4)cc32)cc1	.	.	-	.	.	.	.
CCS(=O)(=O)c1ccc(O)c(NC(=O)Nc2ccccc2OC)c1	47	-	-	-	-	-	59
COc1cc(OC)c2c(O)c3c(=O)cc(C)oc3c(-c3c(OC)cc4cc5c(c(O)c4c3O)C(=O)CC(C)(O)O5)c2c1 (stereo unspecified)	.	.	-	.	.	.	.
COCCN(C[C@@H]1[C@H](c2ccccc2)[C@H](CO)N1c1nc(C)c(C)s1)S(=O)(=O)c1ccccc1[N+](=O)[O-]	.	.	-	.	.	.	.

Screening data as filed in PubChem BioAssay.
